First the molecules themselves.
B1: NELF-E aptamer (parent)
chain: CCCAACGACUGCCGAGCGAGAUUACGCUUGAGCGCCCCACUGAGGAUGCCCACGGGCGAUUGGGGCACGG

Variants of B1 are the subject of this series. The series can be described thus: HiTS-RAP. To be noted: with NELF-E (Drosophila). Put shortly:
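Aptamer DNA templates bearing a T7 promoter and a ter site were sequenced on an Illumina GAIIx flowcell. T7 RNA polymerase then transcribed them in situ, and GST-Tus halted transcription over 30 minutes at 37°C. After a 30-minute room-temperature equilibration with NELF-E-mOrange at 0.064 to 1000 nM in HEPES binding buffer, clusters were imaged, using only the first binding curve. Intensities normalised to sequencing intensity were averaged per sequence and fitted with weighted Hill fits to give Kd, retaining only fits whose variance stayed under 1,000,000.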
Consider CCCCACGACUGCCUAGCGAGAUUACGCUUGAGCGCCCCACUGAGGAUGCCCACGGGCGAUUGGGGCACGG [A4C G14U], for which the Kd – broadly, the concentration at which binding is half-saturated – worked out at 7.54 nM. The value for CCCCACGAGUGCCGAGCGAGAUUACGCUUGAGCGCCCCACUGAGGAUGCCCACGGGCGAUUGGGGCACGG [A4C C9G] was 7.49 nM; that for CCCCAGGACUGCCGAGCGAGAUUACGCUUGAGCGCCCCACUGAGGAUGCCCACGGGCGAUUGGGGCACGG [A4C C6G] was 8.66 nM; that for CCCCACGGCUGCCGAGCGAGAUUACGCUUGAGCGCCCCACUGAGGAUGCCCACGGGCGAUUGGGGCACGG [A4C A8G] was 6.82 nM. To CCCGACGUCUGCCGAGCGAGAUUACGCUUGAGCGCCCCACUGAGGAUGCCCACGGGCGAUUGGGGCACGG [A4G A8U] belongs 6.21 nM; to CCCGACGCCUGCCGAGCGAGAUUACGCUUGAGCGCCCCACUGAGGAUGCCCACGGGCGAUUGGGGCACGG [A4G A8C], 6.29 nM; to CCCGACGGCUGCCGAGCGAGAUUACGCUUGAGCGCCCCACUGAGGAUGCCCACGGGCGAUUGGGGCACGG [A4G A8G], 5.83 nM. To CCCGACGACUGCCGUGCGAGAUUACGCUUGAGCGCCCCACUGAGGAUGCCCACGGGCGAUUGGGGCACGG [A4G A15U] belongs 6.63 nM. For the variant CCCGACGACUGCCGGGCGAGAUUACGCUUGAGCGCCCCACUGAGGAUGCCCACGGGCGAUUGGGGCACGG [A4G A15G], the Kd came to 4.97 nM. To CCCCACGACGGCCGAGCGAGAUUACGCUUGAGCGCCCCACUGAGGAUGCCCACGGGCGAUUGGGGCACGG [A4C U10G] belongs 6.48 nM; to CCCGACGACUGCCGAGCGCGAUUACGCUUGAGCGCCCCACUGAGGAUGCCCACGGGCGAUUGGGGCACGG [A4G A19C], 4.21 nM; to CCCGACGACUGCCGAGCGGGAUUACGCUUGAGCGCCCCACUGAGGAUGCCCACGGGCGAUUGGGGCACGG [A4G A19G], 5.64 nM. On to CCCGACGACUGCCGAGCGUGAUUACGCUUGAGCGCCCCACUGAGGAUGCCCACGGGCGAUUGGGGCACGG [A4G A19U], for which the Kd turned out to be 6.08 nM. The value for CCCCACGACUGCCGAGCGAGAUUACGCUUGAGCGCCCCACGGAGGAUGCCCACGGGCGAUUGGGGCACGG [A4C U41G] was 8.98 nM. To CCCCACGACUGCCGAGCGAGAUGACGCUUGAGCGCCCCACUGAGGAUGCCCACGGGCGAUUGGGGCACGG [A4C U23G] belongs 7.29 nM. On to CCCGACGACUGCCGAGCGAGGUUACGCUUGAGCGCCCCACUGAGGAUGCCCACGGGCGAUUGGGGCACGG [A4G A21G], for which the Kd amounted to 6 nM. Regarding CCCGACGACUGCCGAGCGAGUUUACGCUUGAGCGCCCCACUGAGGAUGCCCACGGGCGAUUGGGGCACGG [A4G A21U], the Kd was 5.84 nM. The value for CCCCGCGACUGCCGAGCGAGAUUACGCUUGAGCGCCCCACUGAGGAUGCCCACGGGCGAUUGGGGCACGG [A4C A5G] was 6.09 nM. To CCCCACGACUGCCGAGCGAGAUUGCGCUUGAGCGCCCCACUGAGGAUGCCCACGGGCGAUUGGGGCACGG [A4C A24G] belongs 7.08 nM; to CCCCACUACUGCCGAGCGAGAUUACGCUUGAGCGCCCCACUGAGGAUGCCCACGGGCGAUUGGGGCACGG [A4C G7U], 6.88 nM; to CCAAACGACUGCCGAGCGAGAUUACGCUUGAGCGCCCCACUGAGGAUGCCCACGGGCGAUUGGGGCACGG [C3A], 5.8 nM.

Take CCUAACGACUGCCGAGCGAGAUUACGCUUGAGCGCCCCACUGAGGAUGCCCACGGGCGAUUGGGGCACGG [C3U]: the Kd came out at 5.55 nM. The value for CCGAACGACUGCCGAGCGAGAUUACGCUUGAGCGCCCCACUGAGGAUGCCCACGGGCGAUUGGGGCACGG [C3G] was 5.16 nM. As for CCCCACGACUGGCGAGCGAGAUUACGCUUGAGCGCCCCACUGAGGAUGCCCACGGGCGAUUGGGGCACGG [A4C C12G], the dissociation constant Kd turned out to be 7.65 nM. On to UCCAACGACUGCCGAGCGAGAUUACGCUUGAGCGCCCCACUGAGGAUGCCCACGGGCGAUUGGGGCACGG [C1U], for which the Kd stood at 4.73 nM.

For the variant ACCAACGACUGCCGAGCGAGAUUACGCUUGAGCGCCCCACUGAGGAUGCCCACGGGCGAUUGGGGCACGG [C1A], the dissociation constant (Kd) turned out to be 4.94 nM. The value for GCCAACGACUGCCGAGCGAGAUUACGCUUGAGCGCCCCACUGAGGAUGCCCACGGGCGAUUGGGGCACGG [C1G] was 4.93 nM; that for CUCAACGACUGCCGAGCGAGAUUACGCUUGAGCGCCCCACUGAGGAUGCCCACGGGCGAUUGGGGCACGG [C2U] was 5.27 nM. On to CACAACGACUGCCGAGCGAGAUUACGCUUGAGCGCCCCACUGAGGAUGCCCACGGGCGAUUGGGGCACGG [C2A], for which the dissociation constant (Kd) stood at 5.18 nM. To CGCAACGACUGCCGAGCGAGAUUACGCUUGAGCGCCCCACUGAGGAUGCCCACGGGCGAUUGGGGCACGG [C2G] belongs 5.3 nM; to CCCCACGACUGCCGAGCGAGAUUACGCUUGAGCGCCCCACUGAGGAUGCCCACGGGCGAUUGGGGCACGG [A4C], 6.33 nM. To CCCGACGACUGCCGAGCGAGAUUACGCUUGAGCGCCCCACUGAGGAUGCCCACGGGCGAUUGGGGCACGG [A4G] belongs 5.08 nM; to CCCCACGACUGCCGAGCGAGAGUACGCUUGAGCGCCCCACUGAGGAUGCCCACGGGCGAUUGGGGCACGG [A4C U22G], 6.04 nM; to CCCGACGACUGCCGAGCGAGAUUUCGCUUGAGCGCCCCACUGAGGAUGCCCACGGGCGAUUGGGGCACGG [A4G A24U], 6.89 nM. The value for CCCGACGACUGCCGAGCGAGAUUGCGCUUGAGCGCCCCACUGAGGAUGCCCACGGGCGAUUGGGGCACGG [A4G A24G] was 6.26 nM; that for CCCCACGACUGCCGAGCGAGAUUACGCUGGAGCGCCCCACUGAGGAUGCCCACGGGCGAUUGGGGCACGG [A4C U29G] was 7.86 nM; that for CCCGUCGACUGCCGAGCGAGAUUACGCUUGAGCGCCCCACUGAGGAUGCCCACGGGCGAUUGGGGCACGG [A4G A5U] was 5.91 nM. CCCGGCGACUGCCGAGCGAGAUUACGCUUGAGCGCCCCACUGAGGAUGCCCACGGGCGAUUGGGGCACGG [A4G A5G]: the dissociation constant Kd came out at 5.81 nM. For the variant CCCGCCGACUGCCGAGCGAGAUUACGCUUGAGCGCCCCACUGAGGAUGCCCACGGGCGAUUGGGGCACGG [A4G A5C], the Kd was 6.45 nM.

The record behind these values is the RNAGym collection of RNA variant scans (doi:10.1038/nmeth.2970).
